Structures are written as SMILES. pKi: −log10 of the molar value. Bounds are passed on as bounds.

As usually defined, the pKi is the negative decadic logarithm of the Ki, by convention in mol/L. A lower pKi goes with a high Ki. One may read the ED50 as the midpoint of the dose-response relation. Broadly, the inhibition in vivo is the change of the read-out against control, counted positive when it falls.

The target in one assay is Cannabinoid receptor 1 (Homo sapiens, UniProt P21554). As to the kind of experiment: Evaluated for its binding affinity towards Cannabinoid receptor 1 (CB1).
Assay [1] is filed under the species Mus musculus. As to the kind of experiment: Tested for the concentration for the inhibition of spontaneous activity (SA). In kind it is functional.
The species named for assay [2] is Mus musculus. Nature of the assay: Tested for the concentration for antinociception as measured by the tail-flick response (TF). In kind it is functional.
The species entered for assay [3] is Mus musculus. Nature of the assay: Tested for the concentration that shows hypothermia as changes in rectal temperature (RT). In kind it is functional.
The test system of assay [4] is Mus musculus. As to the kind of experiment: The compound was tested for the concentration for antinociception as measured by the tail-flick response (TF) at a dose of 30 mg/kg. The format is functional. The essentials:
(§1)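 Mice, single intravenous tail-vein dose in ethanol:emulphor:saline 1:1:18 at 0.1 mL/10 g. Several measures were taken in the same mouse. SA is % of control activity, and TF is %MPE with a 10-s maximum latency. Effect is expressed as percent of the Δ9-THC maximum (90% for SA, 100% for TF).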

For assay [5], the system named is Mus musculus. Nature of the assay: The compound was tested for the concentration that shows hypothermia as changes in rectal temperature (RT) at a dose of 30 mg/kg. The format is functional. The essentials:
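Mice, single intravenous tail-vein dose in ethanol:emulphor:saline 1:1:18 at 0.1 mL/10 g. Rectal temperature change (Δ°C) was measured in the same mouse as the other behavioural measures.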

The subject of assay [6] is Mus musculus. Nature of the assay: The compound was tested for the concentration for the inhibition of spontaneous activity (SA) at a dose of 30 mg/kg. The format is functional. The method in brief:
as §1

In assay [7] the test system is Mus musculus. Nature of the assay: The compound was tested for the concentration for the inhibition of spontaneous activity (SA) at a dose of 100 mg/kg. In kind it is functional. The essentials:
as §1

For assay [8], the species on record is Mus musculus. Nature of the assay: Tested for the concentration that shows ring immobility (RI). In kind it is functional.
For assay [9], the system named is Mus musculus. As to the kind of experiment: The compound was tested for the concentration for antinociception as measured by the tail-flick response (TF) at a dose of 60 mg/kg. The format is functional. The essentials:
as §1

Chain of Cannabinoid receptor 1 (P21554 whole entry): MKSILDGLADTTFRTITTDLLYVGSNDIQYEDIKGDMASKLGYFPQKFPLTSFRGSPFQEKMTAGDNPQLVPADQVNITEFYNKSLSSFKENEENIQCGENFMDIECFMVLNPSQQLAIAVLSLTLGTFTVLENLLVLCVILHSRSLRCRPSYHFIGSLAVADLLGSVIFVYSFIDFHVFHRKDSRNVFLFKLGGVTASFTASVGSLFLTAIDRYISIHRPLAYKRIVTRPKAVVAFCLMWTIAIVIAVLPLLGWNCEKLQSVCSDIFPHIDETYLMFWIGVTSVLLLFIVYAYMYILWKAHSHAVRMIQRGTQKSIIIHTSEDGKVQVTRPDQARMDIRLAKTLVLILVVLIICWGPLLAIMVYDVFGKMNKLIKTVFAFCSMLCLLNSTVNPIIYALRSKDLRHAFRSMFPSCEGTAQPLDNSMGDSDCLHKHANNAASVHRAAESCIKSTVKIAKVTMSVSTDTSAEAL

As for `CC1=CC[C@@H]2[C@@H](C1)c1c(O)cc(C(C)(C)CCCCOc3ccc(C#N)cc3)cc1OC2(C)C`, the negative logarithm of the Ki (pKi) on Cannabinoid receptor 1 was 8.52. Also, the results for the median effective dose (ED50) in the assay filed under Mus musculus [1], in the assay filed under Mus musculus [2] and in the assay listed under Mus musculus [3] were 0.1 mg/kg, 1.15 mg/kg and 4.24 mg/kg, respectively.

In turn, `CC1=CC[C@@H]2[C@@H](C1)c1c(O)cc(C(C)(C)CCCCC(=O)Nc3ccc(Cl)cc3)cc1OC2(C)C` had a negative logarithm of the Ki (pKi) on Cannabinoid receptor 1 of 6.73. The inhibition in vivo at 30 mg/kg is 15% in the assay on Mus musculus [4], -1.6% in the assay on Mus musculus [5] and 39% with Mus musculus [6].

Regarding `CC1=CC[C@@H]2[C@@H](C1)c1c(O)cc(C(C)(C)CCCCC(=O)NN3CCCCC3)cc1OC2(C)C`, on Cannabinoid receptor 1, the pKi was 8.92. For the same molecule, the figures for the ED50 in the assay listed under Mus musculus [1], in the assay filed under Mus musculus [2] and in the assay filed under Mus musculus [3] were 0.04 mg/kg, 0.16 mg/kg and 0.17 mg/kg, respectively.

The molecule `CC1=CC[C@@H]2[C@@H](C1)c1c(O)cc(C(C)(C)CCCCCC#N)cc1OC2(C)C` gave a pKi at Cannabinoid receptor 1 of 9.22. In addition, the ED50 in the assay filed under Mus musculus [1] was found to be 0.006 mg/kg; in the assay listed under Mus musculus [2], 0.01 mg/kg; in the assay listed under Mus musculus [3], 0.005 mg/kg.

Molecule `CC1=CC[C@@H]2[C@@H](C1)c1c(O)cc(C(C)(C)CCCCC(=O)Nc3ccc(S(N)(=O)=O)cc3)cc1OC2(C)C` showed a negative-log Ki (pKi) on Cannabinoid receptor 1 of 7.72. Moreover, the ED50 in the assay listed under Mus musculus [1] turned out to be 2.03 mg/kg; in the assay listed under Mus musculus [2], 3.2 mg/kg; in the assay filed under Mus musculus [3] it was 1.7 mg/kg.

For `CC1=CC[C@@H]2[C@@H](C1)c1c(O)cc(C(C)(C)CCCCC(=O)Nc3ccc(Cl)cc3Cl)cc1OC2(C)C`, the negative-log Ki (pKi) on Cannabinoid receptor 1 was 7.74. The 50% effective dose (ED50) in the assay filed under Mus musculus [2] worked out at 14 mg/kg; in the assay listed under Mus musculus [3], 3.7 mg/kg. Besides, the inhibition in vivo at 30 mg/kg with Mus musculus [6] came out at 27%.

For `CC1=CC[C@@H]2[C@@H](C1)c1c(O)cc(C(C)(C)CCCCC(=O)NCCc3ccc(S(N)(=O)=O)cc3)cc1OC2(C)C`, the pKi on Cannabinoid receptor 1 was 7.54. In addition, the inhibition in vivo at 100 mg/kg in the assay with Mus musculus [7] stood at 60%. Further, the ED50 in the assay filed under Mus musculus [2], in the assay listed under Mus musculus [8] and in the assay listed under Mus musculus [3] was more than 100 mg/kg each time.

On Cannabinoid receptor 1, `CC1=CC[C@@H]2[C@@H](C1)c1c(O)cc(C(C)(C)CCCCC(=O)NCc3ccc(S(N)(=O)=O)cc3)cc1OC2(C)C` had a pKi of 7.22. In addition, the ED50 in the assay listed under Mus musculus [1] stood at 31 mg/kg; in the assay listed under Mus musculus [3], 37 mg/kg. For the same molecule, the inhibition in vivo at 60 mg/kg with Mus musculus [9] came out at 60%.

At Cannabinoid receptor 1, `CC1=CC[C@@H]2[C@@H](C1)c1c(O)cc(C(C)(C)CCCCC#N)cc1OC2(C)C` showed a pKi of 9.44. Also, the ED50 in the assay listed under Mus musculus [1] was 0.007 mg/kg; in the assay filed under Mus musculus [2], 0.0047 mg/kg; in the assay listed under Mus musculus [8], 0.095 mg/kg; in the assay listed under Mus musculus [3], 0.19 mg/kg.

Regarding `CC1=CC[C@@H]2[C@@H](C1)c1c(O)cc(C(C)(C)CCCC(O)C#N)cc1OC2(C)C` (stereo not given in full), on Cannabinoid receptor 1, the pKi is 7.89. Moreover, the median effective dose (ED50) in the assay filed under Mus musculus [1] was found to be 0.52 mg/kg; in the assay filed under Mus musculus [2], 0.11 mg/kg; in the assay listed under Mus musculus [8], 1.07 mg/kg; in the assay listed under Mus musculus [3] it was 1.5 mg/kg.

On Cannabinoid receptor 1, `CC1=CC[C@@H]2[C@@H](C1)c1c(O)cc(C(C)(C)CCCCC(C#N)c3ccccc3)cc1OC2(C)C` (stereo not given in full) had a negative-log Ki (pKi) of 8.04. Besides, the 50% effective dose (ED50) turned out to be 6.51 mg/kg in the assay filed under Mus musculus [1], 1.4 mg/kg in the assay filed under Mus musculus [2], 5.05 mg/kg in the assay filed under Mus musculus [8] and 4.2 mg/kg in the assay listed under Mus musculus [3].

Regarding `CC1=CC[C@@H]2[C@@H](C1)c1c(O)cc(C(C)(C)CCCCC(=O)N(C)C)cc1OC2(C)C`, the pKi at Cannabinoid receptor 1 is 9.07. Also, the ED50 in the assay listed under Mus musculus [1] came to 0.0015 mg/kg; in the assay filed under Mus musculus [2], 0.031 mg/kg; in the assay listed under Mus musculus [3], 0.12 mg/kg.

`CCN(CC)C(=O)CCCCC(C)(C)c1cc(O)c2c(c1)OC(C)(C)[C@@H]1CC=C(C)C[C@@H]21` gave a negative logarithm of the Ki (pKi) on Cannabinoid receptor 1 of 7.89. Also, the ED50 in the assay listed under Mus musculus [1] worked out at 0.09 mg/kg; in the assay filed under Mus musculus [2] it was 0.1 mg/kg; in the assay listed under Mus musculus [3], 0.4 mg/kg.

Molecule `CCCCCCC(C)(C)c1cc(O)c2c(c1)OC(C)(C)[C@@H]1CC=C(C)C[C@@H]21` gave a negative logarithm of the Ki (pKi) at Cannabinoid receptor 1 of 9.11. Also, the ED50 in the assay listed under Mus musculus [1] is 0.07 mg/kg; in the assay filed under Mus musculus [2] it was 0.04 mg/kg; in the assay filed under Mus musculus [8] it was 0.05 mg/kg; in the assay listed under Mus musculus [3], 0.04 mg/kg.

`CCCCCc1cc(O)c2c(c1)OC(C)(C)[C@@H]1CCC(C)=C[C@@H]21` [DRONABINOL]: the median effective dose (ED50) in the assay filed under Mus musculus [1] was found to be 1 mg/kg; in the assay filed under Mus musculus [2] it was 1.4 mg/kg; in the assay listed under Mus musculus [8], 1.5 mg/kg; in the assay filed under Mus musculus [3], 1.4 mg/kg.
